Screening results (PubChem BioAssay)
KCNQ1 act: human KCNQ1 channel potentiation or activation | P51787 | CHO-K1 KCNQ1, thallium flux FluxOR fluorescence; stronger effect = higher value | B-score at 10 µM | actives 0.35% (n = 310,000);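 active = fluorescence ratio B-score, a plate-corrected score, at least three library SD, with initial intensity B-score within 5 SD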
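Material: CHO-K1 cells stably expressing KCNQ1. Medium: assay buffer for compound exposure, DMSO matched across wells. Reagent: K+/Tl+ depolarizing stimulus. Compound dosing: single-concentration screen. Times: 37 °C overnight plating, 90-min dark dye load, 20-min compound pretreatment. Technique: FluxOR Tl+ flux fluorescence.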
hERG rescue: compounds protecting human hERG from proarrhythmic drug block. Q12809. CHO-hERG, FluxOR thallium flux, dofetilide IC70 present. activation (rescue from dofetilide block), less the hit threshold, % at 10 µM. actives 0.51% (n = 310,000);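 active = activation above the mean of controls blocked by dofetilide plus 5 SD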;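 also: thallium influx through hERG after potassium depolarization seen as dye fluorescence rise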
KCNQ1 inh: human KCNQ1 channel inhibition. P51787. CHO-K1 KCNQ1, FluxOR thallium flux fluorescence; stronger effect = higher value. B-score at 10 µM. actives 1.3% (n = 310,000). AID 2642;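 active = compounds whose thallium flux B-score, printed positive for inhibition, exceeds three library SD while starting fluorescence stays within three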;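 also: channel opened by potassium depolarization with thallium stimulus after 20 min compound exposure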
Kir21 inh: Kir2.1 (mouse) channel inhibition. actives 0.85% (n = 310,000). P35561. HEK293-Kir2.1, FluxOR thallium flux fluorescence; stronger effect = lower value. B-score at 10 µM;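 active = fluorescence ratio B-score at or below minus 3 SD of library scores, with starting-brightness B-score within 2 SD, cut at about -4.2 in these data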;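 also: channel flux triggered by added potassium and thallium sulfate stimulus; B-score of peak minus minimum fluorescence over baseline after thallium stimulus; more negative B-score means stronger Kir2.1 block with less thallium influx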
Target sequence (P35561 whole entry, looked up): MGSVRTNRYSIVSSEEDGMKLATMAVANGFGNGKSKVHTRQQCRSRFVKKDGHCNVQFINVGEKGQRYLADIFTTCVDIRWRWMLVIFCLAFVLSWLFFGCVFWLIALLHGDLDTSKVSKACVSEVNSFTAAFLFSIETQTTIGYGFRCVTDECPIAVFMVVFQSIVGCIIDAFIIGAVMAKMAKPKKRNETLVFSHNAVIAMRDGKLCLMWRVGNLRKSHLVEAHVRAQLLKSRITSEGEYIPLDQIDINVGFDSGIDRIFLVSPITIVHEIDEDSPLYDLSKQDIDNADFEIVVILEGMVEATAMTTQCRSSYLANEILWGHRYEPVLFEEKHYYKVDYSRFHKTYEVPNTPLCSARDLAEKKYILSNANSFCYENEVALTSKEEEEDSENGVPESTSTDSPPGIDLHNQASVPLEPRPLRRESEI
KCNK3 inh: human KCNK3 channel inhibition, primary screen; CHO-KCNK3 thallium flux, FluxOR fluorescence; stronger effect = lower value; B-score at 10 µM; actives 0.84% (n = 340,000); O14649;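 active = B-score under library mean minus 4 SD, starting fluorescence ratio at most library mean plus 5 SD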;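 also: more negative B-score means stronger inhibition of thallium flux through KCNK3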
KCNK9 inh: blocks the human KCNK9 two-pore domain potassium channel; B-score at 10 µM; AID 488922; actives 1.2% (n = 310,000); HEK293 KCNK9, FluxOR thallium flux fluorescence; stronger effect = lower value; Q9NPC2;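 active = ratio B-score over 3 SD below the library mean, with starting fluorescence within 5 SD of its mean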;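 also: negative B-score means less thallium flux so channel inhibition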
KCNK9 block conf: confirmation of human KCNK9 potassium channel inhibitors | shares compounds with KCNK9 inh | HEK293 KCNK9 cells, FluxOR thallium flux fluorescence | inhibition, % at 10 µM | actives 43% (n = 4,900);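 active = thallium signal inhibited by more than 5 SD of the compound-free buffer control wells, on both duplicate plates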;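 also: 0% = assay buffer control wells without compound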
Kir2-1 spec: tests whether KCNK9 modulators also affect mouse Kir2.1; shares compounds with KCNK9 inh; Kir2.1 cells, FluxOR thallium flux fluorescence; inhibition, % at 10 µM; actives 4% (n = 4,900); AID 492993;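 active = thallium signal drop more than 5 SD beyond the mean of the no-compound control wells, seen in both duplicate plates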;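 also: signal is fluorescence rise after thallium addition divided by baseline fluorescence; plate controls were assay buffer only for no effect and full block by chlorpromazine control for full effect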
HEK293 Tl ctr: second check of KCNK9 modulator effects in non-induced HEK293 cells | inhibition, % at 10 µM | FluxOR thallium flux | shares compounds with KCNK9 inh | actives 40% (n = 4,900) | AID 492997;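 active = thallium signal drop beyond 5 SD of the untreated control mean, on both duplicate plates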;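 also: plate controls were buffer only IC0 wells for no effect and SID17386958 at its maximal inhibitory level for full effect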
KCNK3 inh conf: confirmation of human KCNK3 two-pore domain potassium channel inhibitors; shares compounds with KCNK3 inh; CHO-KCNK3 thallium flux, FluxOR fluorescence; 0% buffer, 100% carvedilol maximal block; ratio percent of control, % at 10 µM; actives 99% (n = 2,400); AID 651638;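 active = ratio percent of control, averaged over triplicates, above buffer control mean plus 5 SD, cut at about 64% in these data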;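 also: ratio is the fluorescence rise from min to max over baseline after thallium stimulus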
KCNK3 uninduced: counter-screen for KCNK3 inhibitors: effect in non-induced cells; AID 651747; non-induced KCNK3 parental cells, FluxOR thallium flux; stronger effect = lower value; thallium flux ratio (lower = more inhibition) at 10 µM; actives 40% (n = 2,400); shares compounds with KCNK3 inh;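 active = thallium flux ratio, averaged over three wells, more than 5 SD below the buffer control mean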;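 also: host cells are CHO cells without KCNK3 induction; ratio is peak minus trough fluorescence over baseline then normalized to buffer controls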
* hit, by the source's call. Sampled rows, rich in hits. Any-hit rate of the full collection: about 3.7%.

`CC(C)(C)c1cc(OC(=O)c2ccccc2F)ccc1O` gave KCNQ1 act inactive, hERG rescue -4.0, KCNQ1 inh inactive, Kir21 inh -2.22, KCNK3 inh inactive, KCNK9 inh -10.4*, KCNK9 block conf 33.5%*, Kir2-1 spec inactive, HEK293 Tl ctr 39.0%*, KCNK3 inh conf 100.3* and KCNK3 uninduced inactive.
Screening CC1(C)CC(=O)C2=C(C1)N=C1c3ccccc3C(=O)C1C2c1ccc(Cl)cc1 (stereo not given) returned KCNQ1 act inactive, hERG rescue -10.8, KCNQ1 inh inactive, Kir21 inh -0.01, KCNK3 inh -15.2*, KCNK9 inh -11.7*, KCNK9 block conf 55.0%*, Kir2-1 spec inactive, HEK293 Tl ctr 40.0%*, KCNK3 inh conf 122.3* and KCNK3 uninduced 0.141*.
Screening C/C(=N\Nc1ccc(F)cc1F)c1cccs1 returned KCNQ1 act inactive, hERG rescue -9.2, KCNQ1 inh inactive, Kir21 inh -0.15 and KCNK9 inh inactive.
Screening Cc1ccc2sc(N(CCN(C)C)C(=O)c3ccc4ccccc4c3)nc2c1C returned KCNQ1 act inactive, hERG rescue -11.8, KCNQ1 inh inactive, Kir21 inh 0.72, KCNK3 inh inactive, KCNK9 inh inactive, KCNK9 block conf inactive, Kir2-1 spec inactive and HEK293 Tl ctr inactive.
COc1ccccc1C(c1nnnn1C(C)(C)C)N1CCN(Cc2ccncc2)CC1 (stereo not given) was read as KCNQ1 act inactive, hERG rescue -8.2, KCNQ1 inh inactive, Kir21 inh 1.93, KCNK3 inh -9.22*, KCNK9 inh -18.9*, KCNK9 block conf 76.5%*, Kir2-1 spec inactive, HEK293 Tl ctr 33.5%*, KCNK3 inh conf 115.7* and KCNK3 uninduced inactive.
COc1ccccc1C(=O)NCC(c1cccs1)N1CCc2ccccc21 (stereo not given) was read as KCNQ1 act inactive, hERG rescue -9.2, KCNQ1 inh inactive, Kir21 inh -0.02, KCNK3 inh inactive and KCNK9 inh inactive.
CSc1nc2ccc(NS(=O)(=O)c3ccc(Br)s3)cc2s1 was read as KCNQ1 act inactive, hERG rescue -18.6, KCNQ1 inh 6*, Kir21 inh -2.77, KCNK3 inh -11.4*, KCNK9 inh -8.34*, KCNK9 block conf 35.0%*, Kir2-1 spec inactive, HEK293 Tl ctr inactive, KCNK3 inh conf 127.0* and KCNK3 uninduced 0.128*.
`CC(NCC(=O)Nc1cc(S(=O)(=O)N2CCCCCC2)ccc1Cl)c1ccccc1` (stereo not given) gave KCNQ1 act inactive, hERG rescue -11.9, KCNQ1 inh inactive, Kir21 inh 1.17, KCNK3 inh inactive, KCNK9 inh inactive, KCNK9 block conf inactive, Kir2-1 spec inactive and HEK293 Tl ctr inactive.
For CC(SC1=Nc2ccccc2C2CC=NN12)C(=O)NC1(C#N)CCCCC1 (stereo not given) the results were KCNQ1 act inactive, hERG rescue -16.8, KCNQ1 inh inactive, Kir21 inh -4.59*, KCNK3 inh inactive, KCNK9 inh -10.1*, KCNK9 block conf 46.5%*, Kir2-1 spec inactive and HEK293 Tl ctr 42.5%*.
Screening CC(C)(C)n1nnnc1C(c1ccc(C(F)(F)F)cc1)N(Cc1ccc(F)cc1)Cc1ccco1 (stereo not given) returned KCNQ1 act inactive, hERG rescue -4.7, KCNQ1 inh inactive, Kir21 inh 1.17, KCNK3 inh inactive, KCNK9 inh -10.5*, KCNK9 block conf 41.5%*, Kir2-1 spec inactive and HEK293 Tl ctr 31.0%*.
`Cc1ccc(NC(=O)c2cc(C)n(-c3cccc(C)c3)c2C)cc1` gave KCNQ1 act inactive, hERG rescue -11.1, KCNQ1 inh inactive, Kir21 inh 0.15, KCNK3 inh inactive and KCNK9 inh inactive.
`COC(=O)c1cc(-c2cc(OC)ccc2OC)nc2c1c(=O)n(C)c(=O)n2Cc1ccccc1` gave KCNQ1 act inactive, hERG rescue -9.9, KCNQ1 inh inactive, Kir21 inh 0.78, KCNK3 inh -10.7*, KCNK9 inh inactive, KCNK9 block conf inactive, Kir2-1 spec inactive, HEK293 Tl ctr inactive, KCNK3 inh conf 101.3* and KCNK3 uninduced inactive.
`C=CCN1C(=O)c2ccccc2NC1c1ccc(Br)s1` (stereo not given) gave KCNQ1 act inactive, hERG rescue -12.8, KCNQ1 inh inactive, Kir21 inh -3.75, KCNK3 inh inactive, KCNK9 inh -9.19*, KCNK9 block conf 37.5%*, Kir2-1 spec inactive, HEK293 Tl ctr 30.0%*, KCNK3 inh conf 107.0* and KCNK3 uninduced inactive.
CCCCC[C@H](O)/C=C/[C@H]1CCC(=O)[C@@H]1CCCCCCC(=O)N1CCCCC1CO (stereo not given in full) was read as KCNQ1 act inactive, hERG rescue -4.1, KCNQ1 inh inactive, Kir21 inh -0.1, KCNK3 inh inactive, KCNK9 inh -11.6*, KCNK9 block conf 60.0%*, Kir2-1 spec inactive, HEK293 Tl ctr inactive, KCNK3 inh conf 84.7* and KCNK3 uninduced inactive.
For Cc1ccc(CC2C(=O)N(c3cc(C)ccc3C)C(=O)C2C)cc1 (stereo not given) the results were KCNQ1 act inactive, hERG rescue -1.9, KCNQ1 inh inactive, Kir21 inh -1.2, KCNK3 inh inactive and KCNK9 inh inactive.
For CCCN(N=Nc1cccc([N+](=O)[O-])c1)c1cccc([N+](=O)[O-])c1 the results were KCNQ1 act inactive, hERG rescue -13.6, KCNQ1 inh inactive, Kir21 inh -0.03, KCNK3 inh -9.18*, KCNK9 inh -12.4*, KCNK9 block conf 50.0%*, Kir2-1 spec inactive, HEK293 Tl ctr 43.0%*, KCNK3 inh conf 115.0* and KCNK3 uninduced inactive.
COC(=O)C(C)NC(=O)C12CC3CC(C1)CC(c1ccc(C)cc1)(C3)C2 (stereo not given) was read as KCNQ1 act inactive, hERG rescue -3.8, KCNQ1 inh inactive, Kir21 inh 0.16, KCNK3 inh inactive, KCNK9 inh inactive, KCNK9 block conf inactive, Kir2-1 spec inactive and HEK293 Tl ctr inactive.
